Data set [1] concerns the target NAD(P)H dehydrogenase [quinone] 1 (Mus musculus) (UniProt Q64669). Put plainly: Induction of NQO1 activity in mouse Hepa-1c1c7 cells assessed as induction ratio at 20 uM after 48 hr by NADPH-dependent MTT assay relative to control. Format: cell-based. In a few lines: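 Hepa 1c1c7 cells were seeded at 1 × 10^4 cells/mL in α-MEM with 10% FBS, grown 24 h (5% CO2, 37 °C), then exposed to sample for 24 h. Lysis used 0.8% digitonin in 2 mM EDTA (pH 7.8) for 10 min at 37 °C. A menadione/NADP/glucose-6-phosphate dehydrogenase mix with 0.72 mM MTT was added, then read at 590 nm after 3 min shaking. IR = NQO1 activity of sample-treated over DMSO-treated cells; mean ± SE of three independent experiments.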
On the technique in general: Tetrazolium assays rely on reduction of a dye to a coloured formazan, in cell work by metabolically active cells.

Data set [2] can be described thus: Cytotoxicity against mouse Hepa-1c1c7 cells assessed as cell viability at 20 uM […]. Format: functional. The conditions noted are these: read-out: Activity. In a few lines:
(§1)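 Hepa 1c1c7 cells were seeded at 1 × 10^4 cells/mL in α-MEM with 10% FBS and 0.1% penicillin–streptomycin, then grown 24 h at 37 °C in 5% CO2. Medium was replaced with fresh medium containing sample for another 24 h. Cells were then stained with 0.2% crystal violet in 2% ethanol for 10 min, washed and dried. Bound dye was dissolved in 0.5% SDS in 50% ethanol and read at 595 nm.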

The target of data set [3] is NAD(P)H dehydrogenase [quinone] 1 (Mus musculus) (UniProt Q64669). The data set is described as follows: Induction of NQO1 activity in mouse Hepa-1c1c7 cells assessed as induction ratio at 10 uM […] by NADPH-dependent MTT assay relative to control. In kind it is cell-based.
Chain of NAD(P)H dehydrogenase [quinone] 1 (Mus musculus) (Q64669 whole entry): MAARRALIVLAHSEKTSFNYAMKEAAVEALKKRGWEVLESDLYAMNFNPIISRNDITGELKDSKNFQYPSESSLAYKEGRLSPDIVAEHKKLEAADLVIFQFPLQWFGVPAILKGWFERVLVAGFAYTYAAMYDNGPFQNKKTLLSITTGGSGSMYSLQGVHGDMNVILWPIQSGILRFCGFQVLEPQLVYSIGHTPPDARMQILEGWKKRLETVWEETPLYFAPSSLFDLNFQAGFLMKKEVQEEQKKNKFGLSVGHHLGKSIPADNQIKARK
The nature of data set [4]: Cytotoxicity against mouse Hepa-1c1c7 cells assessed as cell viability at 10 uM […]. Format: functional. The conditions noted are these: read-out: Activity. In a few lines: as §1
Data set [5] is described as follows: Retention time of the compound by UPLC analysis. Format: physicochemical. The conditions noted are these: in the assay text read “preparative reverse-phase HPLC” for “UPLC”.

With `COc1c(C(=O)C[C@@H](OC)c2ccccc2)ccc2occc12`, the Ratio in data set [1] stood at 2.07. Further, the viability at 20 µM in data set [2] stood at 92%.

Take `O=c1c2c(oc3c1ccc1occc13)-c1ccccc1OC2`: the Ratio in data set [1] was 1.67. In addition, in data set [2], the viability at 20 µM turned out to be 97%.

Consider `CC1(C)C=Cc2c(ccc3c(=O)cc(-c4ccccc4)oc23)O1`, for which the Ratio in data set [1] was found to be 1.6. Further, the viability at 20 µM in data set [2] came out at 99%.

With `O=c1cc(-c2ccc(Br)cc2)oc2ccccc12`, the Ratio in data set [3] was determined as 2.17. Besides, the viability at 10 µM in data set [4] is 109%.

On to `COc1cc2c(=O)cc(-c3ccccc3)oc2c2c1OC(C)(C)C=C2`, for which the Ratio in data set [1] worked out at 1.4. In data set [2], the viability at 20 µM worked out at 106%.

On to `O=c1cc(-c2ccccc2)oc2c1ccc1occc12` [LANCEOLATIN B], for which, in data set [1], the Ratio came to 1.64. Moreover, the viability at 20 µM in data set [2] was found to be 100%.

Regarding `COc1c(C(=O)/C=C(\O)c2ccccc2)ccc2c1C=CC(C)(C)O2`, the Ratio in data set [1] was 1.9. The viability at 20 µM in data set [2] was determined as 77%.

As to `COc1c(C(=O)/C=C(\O)c2ccccc2)ccc2occc12` [PONGAMOL], the Ratio in data set [1] was 1.69. The viability at 20 µM in data set [2] is 78%.

As for `CC1(C)C=Cc2c(c(O)cc3c(=O)cc(-c4ccccc4)oc23)O1`, the Ratio in data set [1] came to 2.14. Further, in data set [2], the viability at 20 µM was 71%.

Turning to `COc1c(-c2ccccc2)oc2c(ccc3occc32)c1=O` [KARANJIN], the Ratio in data set [1] came to 1.57. Also, the viability at 20 µM in data set [2] turned out to be 100%.

As to `COc1cc2c(c3oc(-c4ccccc4)cc(=O)c13)C=CC(C)(C)O2` [CANDIDIN], the Ratio in data set [1] came out at 2.02. The viability at 20 µM in data set [2] is 79%.

Take `CC1(C)C=Cc2c(ccc(C(=O)/C=C/c3ccccc3)c2O)O1` [LONCHOCARPIN]: the Ratio in data set [1] came to 1.7. Further, the viability at 20 µM in data set [2] was found to be 84%.

Consider `O=C(/C=C/c1ccccc1)c1ccc2occc2c1O`, for which the Ratio in data set [1] amounted to 1.75. Also, the viability at 20 µM in data set [2] worked out at 90%. The same compound yielded a Retention_time in data set [5] of 58 min.

As for `CC1(C)C=Cc2c(ccc3c2OC(c2ccccc2)CC3=O)O1` (centres undefined), the Ratio in data set [1] was 1.54. Moreover, the viability at 20 µM in data set [2] worked out at 114%.

For the compound `COc1c(C(=O)/C=C/c2ccccc2)ccc2occc12`, in data set [1], the Ratio was determined as 2.01. In data set [2], the viability at 20 µM was 81%.

For the compound `COc1cc2c(c(O)c1C(=O)/C=C/c1ccccc1)C=CC(C)(C)O2`, the Ratio in data set [1] was 2.14. Besides, the viability at 20 µM in data set [2] was 83%. In data set [5], the Retention_time amounted to 131 min.

The values above are taken from ChEMBL document CHEMBL3399938, “Chemopreventive flavonoids from Millettia pulchra Kurz var-laxior (Dunn) Z.Wei (Yulangsan) function as Michael reaction acceptors” (Bioorg Med Chem Lett, 2015).
